Reference: ChEMBL document CHEMBL4311965, “Antimicrobial activity of amphipathic α,α-disubstituted β-amino amide derivatives against ESBL - CARBA producing multi-resistant bacteria; effect of halogenation, lipophilicity and cationic character” (Eur J Med Chem, 2019)
In brackets after ≈: the same amount, converted by molar mass.

Tests used:
[1] = system: Corynebacterium glutamicum; test: Antibacterial activity against Corynebacterium glutamicum ATCC 13032 cultured in MHB medium assessed as no bacterial growth incubated at 20 degC for 24 hrs by microdilution susceptibility test; format: functional; details: ATCC 13032, 24 h
Method in brief: (§1)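 Broth microdilution per CLSI M07-A9 with modifications. Inoculum about 2.5–3 x 10⁴ cells/mL in Mueller-Hinton broth, mixed 1:1 with test derivative. DMSO stocks diluted in double-distilled water, final DMSO <1%. Incubation 24 h at 37 °C (20 °C for C. glutamicum). Growth and sterility controls included; oxytetracycline reference.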

Pseudomonas aeruginosa [2] = test: Antibacterial activity against Pseudomonas aeruginosa PA01 DSM 19880 (ATCC 15692) cultured in MHB medium assessed as no bacterial growth incubated at 37 degC for 24 hrs by microdilution susceptibility test; format: functional; details: PAO1 DSM 19880 (ATCC 15692); method in brief: as §1
Erythrocyte = test: Hemolytic activity against human RBC incubated for 1 hr; format: cell-based
Method in brief: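 Heparinized human blood washed three times in warm PBS and set to 10% hct. Erythrocytes at 1% v/v final, with compound in PBS (DMSO <1%), shaken 1 h at 37 °C and then centrifuged. Supernatant absorbance read at 405 and 545 nm after PBS background subtraction. Haemolysis taken relative to 1% Triton X-100. Three independent replicates, EC50 averaged.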

[3] = Selectivity index, ratio of EC50 for hemolytic activity against human RBC to MIC for antibacterial activity against Staphylococcus aureus ATCC 9144; format: toxicity; details: human red blood cells (RBC)
Method in brief: (§2)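 Selectivity index is the RBC haemolysis EC50 divided by the MIC against the E. coli or S. aureus reference strain.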

[4] = Selectivity index, ratio of EC50 for hemolytic activity against human RBC to MIC for antibacterial activity against Escherichia coli ATCC 25922; format: toxicity; details: human red blood cells (RBC); method in brief: as §2
Staphylococcus aureus [5] = test: Antibacterial activity against multidrug-resistant Staphylococcus aureus WIS cultured in MHB medium assessed as reduction in bacterial growth incubated for 24 hrs by microdilution susceptibility test; format: functional
Method in brief: (§3)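 Broth microdilution per CLSI M07-A9 (modified). Working solutions made from concentrated DMSO stocks kept at r.t., diluted in double-distilled water, final DMSO <1%. Inoculum 1–1.2 x 10⁶ cells/mL in Mueller-Hinton broth, mixed 1:1 with compound. 37 °C, 24 h, four parallels. Read as OD₆₀₀. Where precipitation left residual OD, the point of major OD decrease was taken as the inhibitory concentration.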

Staphylococcus aureus [6] = test: Antibacterial activity against multidrug-resistant Staphylococcus aureus IHT 99040 cultured in MHB medium assessed as reduction in bacterial growth incubated for 24 hrs by microdilution susceptibility test; format: functional; details: IHT 99040, 24 h; method in brief: as §3
Enterococcus faecium = test: Antibacterial activity against multidrug-resistant Enterococcus faecium 50673722 cultured in BHIB medium assessed as reduction in bacterial growth incubated for 24 hrs by microdilution susceptibility test; format: functional; details: Enterococcus faecium, 50673722, 24 h
Method in brief: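 Enterococci grown in Brain Heart Infusion broth, otherwise broth microdilution per CLSI M07-A9 (modified). Concentrated DMSO stocks kept at r.t. and diluted in double-distilled water, final DMSO <1%. Inoculum 1–1.2 x 10⁶ cells/mL mixed 1:1 with compound. 37 °C, 24 h, four parallels. OD₆₀₀ read-out, lowest concentration with no growth.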

Escherichia coli [7] = test: Antibacterial activity against multidrug-resistant Escherichia coli 50579417 producing oxcillinase-48 cultured in MHB medium assessed as reduction in bacterial growth incubated for 24 hrs by microdilution susceptibility test; format: functional; details: Escherichia coli, 50579417, 24 h; method in brief: as §3
Escherichia coli [8] = test: Antibacterial activity against multidrug-resistant Escherichia coli 50639799 producing Verona integron encoded metallo beta-lactamse-29 cultured in MHB medium assessed as reduction in bacterial growth incubated for 24 hrs by microdilution susceptibility test; format: functional; details: Escherichia coli, 50639799, 24 h; method in brief: as §3
Escherichia coli [9] = test: Antibacterial activity against multidrug-resistant Escherichia coli 50739822 producing New Delhi metallo-beta-lactamase-1 cultured in MHB medium assessed as reduction in bacterial growth incubated for 24 hrs by microdilution susceptibility test; format: functional; details: Escherichia coli, 50739822, 24 h; method in brief: as §3
Escherichia coli [10] = test: Antibacterial activity against multidrug-resistant Escherichia coli 50857972 producing imipenem-type carbapenemase-26 cultured in MHB medium assessed as reduction in bacterial growth incubated for 24 hrs by microdilution susceptibility test; format: functional; details: Escherichia coli, 50857972, 24 h; method in brief: as §3
Pseudomonas aeruginosa [11] = test: Antibacterial activity against multidrug-resistant Pseudomonas aeruginosa K34-73 producing Verona integron encoded metallo beta-lactamse-4 cultured in MHB medium assessed as reduction in bacterial growth incubated for 24 hrs by microdilution susceptibility test; format: functional; details: K34-73, 24 h; method in brief: as §3
Pseudomonas aeruginosa [12] = test: Antibacterial activity against multidrug-resistant Pseudomonas aeruginosa K44-24 producing imipenem-type carbapenemase-14 cultured in MHB medium assessed as reduction in bacterial growth incubated for 24 hrs by microdilution susceptibility test; format: functional; details: K44-24, 24 h; method in brief: as §3
Pseudomonas aeruginosa [13] = test: Antibacterial activity against multidrug-resistant Pseudomonas aeruginosa 50692172 producing New Delhi metallo-beta-lactamase-1 cultured in MHB medium assessed as reduction in bacterial growth incubated for 24 hrs by microdilution susceptibility test; format: functional; details: Pseudomonas aeruginosa, 50692172, 24 h; method in brief: as §3
Klebsiella pneumoniae [14] = test: Antibacterial activity against multidrug-resistant Klebsiella pneumoniae K47-25 producing carbapenemase-2 cultured in MHB medium assessed as reduction in bacterial growth incubated for 24 hrs by microdilution susceptibility test; format: functional; details: K47-25, 24 h; method in brief: as §3
Klebsiella pneumoniae [15] = test: Antibacterial activity against multidrug-resistant Klebsiella pneumoniae K66-45 producing New Delhi metallo-beta-lactamase-1 cultured in MHB medium assessed as reduction in bacterial growth incubated for 24 hrs by microdilution susceptibility test; format: functional; details: K66-45, 24 h; method in brief: as §3
Klebsiella pneumoniae [16] = test: Antibacterial activity against multidrug-resistant Klebsiella pneumoniae 50531633 producing New Delhi metallo-beta-lactamase-1 and oxcillinase-181 cultured in MHB medium assessed as reduction in bacterial growth incubated for 24 hrs by microdilution susceptibility test; format: functional; details: Klebsiella pneumoniae, 50531633, 24 h; method in brief: as §3
Klebsiella pneumoniae [17] = test: Antibacterial activity against multidrug-resistant Klebsiella pneumoniae 50625602 producing oxcillinase-245 cultured in MHB medium assessed as reduction in bacterial growth incubated for 24 hrs by microdilution susceptibility test; format: functional; details: Klebsiella pneumoniae, 50625602, 24 h; method in brief: as §3
Acinetobacter baumannii [18] = test: Antibacterial activity against multidrug-resistant Acinetobacter baumannii K12-21 producing oxcillinase-58 cultured in MHB medium assessed as reduction in bacterial growth incubated for 24 hrs by microdilution susceptibility test; format: functional; details: K12-21, 24 h; method in brief: as §3
Acinetobacter baumannii [19] = test: Antibacterial activity against multidrug-resistant Acinetobacter baumannii K44-35 producing oxcillinase-23 cultured in MHB medium assessed as reduction in bacterial growth incubated for 24 hrs by microdilution susceptibility test; format: functional; details: K44-35, 24 h; method in brief: as §3
Acinetobacter baumannii [20] = test: Antibacterial activity against multidrug-resistant Acinetobacter baumannii K47-42 producing oxcillinase-23 cultured in MHB medium assessed as reduction in bacterial growth incubated for 24 hrs by microdilution susceptibility test; format: functional; details: K47-42, 24 h; method in brief: as §3
Acinetobacter baumannii [21] = test: Antibacterial activity against multidrug-resistant Acinetobacter baumannii K55-13 producing oxcillinase-24 cultured in MHB medium assessed as reduction in bacterial growth incubated for 24 hrs by microdilution susceptibility test; format: functional; details: K55-13, 24 h; method in brief: as §3

| SMILES | MIC [1] | MIC (Pseudomonas aeruginosa [2]) | EC50 (Erythrocyte) | selectivity ratio [3] | selectivity ratio [4] | MIC (Staphylococcus aureus [5]) | MIC (Staphylococcus aureus [6]) | MIC (Enterococcus faecium) | MIC (Escherichia coli [7]) | MIC (Escherichia coli [8]) | MIC (Escherichia coli [9]) | MIC (Escherichia coli [10]) | MIC (Pseudomonas aeruginosa [11]) | MIC (Pseudomonas aeruginosa [12]) | MIC (Pseudomonas aeruginosa [13]) | MIC (Klebsiella pneumoniae [14]) | MIC (Klebsiella pneumoniae [15]) | MIC (Klebsiella pneumoniae [16]) | MIC (Klebsiella pneumoniae [17]) | MIC (Acinetobacter baumannii [18]) | other results |
| --- | --- | --- | --- | --- | --- | --- | --- | --- | --- | --- | --- | --- | --- | --- | --- | --- | --- | --- | --- | --- | --- |
| NCCNC(=O)C(CN)(Cc1cc(Br)cc(Br)c1)Cc1cc(Br)cc(Br)c1 | 2 µg/mL (≈ 3.19 µM) | 4 µg/mL (≈ 6.38 µM) | 58 µg/mL (≈ 92.5 µM) | 29 | 15 | 16 µg/mL (≈ 25.5 µM) | 16 µg/mL (≈ 25.5 µM) | 8 µg/mL (≈ 12.8 µM) | 8 µg/mL (≈ 12.8 µM) | 16 µg/mL (≈ 25.5 µM) | 8 µg/mL (≈ 12.8 µM) | 8 µg/mL (≈ 12.8 µM) | 32 µg/mL (≈ 51 µM) | 32 µg/mL (≈ 51 µM) | > 32 µg/mL | 16 µg/mL (≈ 25.5 µM) | 32 µg/mL (≈ 51 µM) | 16 µg/mL (≈ 25.5 µM) | 8 µg/mL (≈ 12.8 µM) | 32 µg/mL (≈ 51 µM) | MIC (Acinetobacter baumannii [19]): 32 µg/mL (≈ 51 µM); MIC (Acinetobacter baumannii [20]): 16 µg/mL (≈ 25.5 µM); MIC (Acinetobacter baumannii [21]): 16 µg/mL (≈ 25.5 µM) |
| NCCNCC(CN)(Cc1ccccc1Br)Cc1ccccc1Br | 2 µg/mL (≈ 4.39 µM) | 16 µg/mL (≈ 35.1 µM) | 209 µg/mL (≈ 459 µM) | 13 | 13 | 8 µg/mL (≈ 17.6 µM) | 8 µg/mL (≈ 17.6 µM) | 16 µg/mL (≈ 35.1 µM) | 16 µg/mL (≈ 35.1 µM) | 16 µg/mL (≈ 35.1 µM) | 16 µg/mL (≈ 35.1 µM) | 16 µg/mL (≈ 35.1 µM) | 32 µg/mL (≈ 70.3 µM) | 32 µg/mL (≈ 70.3 µM) | 32 µg/mL (≈ 70.3 µM) | 16 µg/mL (≈ 35.1 µM) | 16 µg/mL (≈ 35.1 µM) | 16 µg/mL (≈ 35.1 µM) | 16 µg/mL (≈ 35.1 µM) | 16 µg/mL (≈ 35.1 µM) | MIC (Acinetobacter baumannii [19]): 16 µg/mL (≈ 35.1 µM); MIC (Acinetobacter baumannii [20]): 16 µg/mL (≈ 35.1 µM); MIC (Acinetobacter baumannii [21]): 16 µg/mL (≈ 35.1 µM) |
| N=C(N)NCCNC(=O)C(CNC(=N)N)(Cc1cc(Br)cc(Br)c1)Cc1cc(Br)cc(Br)c1 | 0.25 µg/mL (≈ 0.352 µM) | 4 µg/mL (≈ 5.63 µM) | 206 µg/mL (≈ 290 µM) | 206 | 26 | 2 µg/mL (≈ 2.81 µM) | 2 µg/mL (≈ 2.81 µM) | 4 µg/mL (≈ 5.63 µM) | 8 µg/mL (≈ 11.3 µM) | 8 µg/mL (≈ 11.3 µM) | 8 µg/mL (≈ 11.3 µM) | 8 µg/mL (≈ 11.3 µM) | 16 µg/mL (≈ 22.5 µM) | 16 µg/mL (≈ 22.5 µM) | 8 µg/mL (≈ 11.3 µM) | 32 µg/mL (≈ 45 µM) | 16 µg/mL (≈ 22.5 µM) | 16 µg/mL (≈ 22.5 µM) | 16 µg/mL (≈ 22.5 µM) | 16 µg/mL (≈ 22.5 µM) | MIC (Acinetobacter baumannii [19]): 16 µg/mL (≈ 22.5 µM); MIC (Acinetobacter baumannii [20]): 16 µg/mL (≈ 22.5 µM); MIC (Acinetobacter baumannii [21]): 16 µg/mL (≈ 22.5 µM) |
| NCCNC(=O)C(CN)(Cc1ccccc1C(F)(F)F)Cc1ccccc1C(F)(F)F | 8 µg/mL (≈ 17.9 µM) | 64 µg/mL (≈ 143 µM) | 312 µg/mL (≈ 697 µM) | 10 | 10 | > 32 µg/mL | 32 µg/mL (≈ 71.5 µM) | 32 µg/mL (≈ 71.5 µM) | > 32 µg/mL | > 32 µg/mL | > 32 µg/mL | > 32 µg/mL | > 32 µg/mL | > 32 µg/mL | > 32 µg/mL | > 32 µg/mL | > 32 µg/mL | > 32 µg/mL | > 32 µg/mL | > 32 µg/mL | MIC (Acinetobacter baumannii [19]): > 32 µg/mL; MIC (Acinetobacter baumannii [20]): > 32 µg/mL; MIC (Acinetobacter baumannii [21]): > 32 µg/mL |
